Active and inactive are the calls of the source. The rule behind the calls is not given here.
What was measured:
A549 [1] = experiment: Induction of cell cycle arrest in human A549 cells assessed as G1 phase cells at 3 uM by FACS analysis (reference value: 85.33%); assay type: functional
A549 [2] = experiment: Induction of apoptosis in human A549 cells assessed as increase in caspase3 activity at 3 uM after 48 hrs relative to control; assay type: functional
Procedure, shortened: (§1)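 A-549 cells were seeded at 2.5 × 10^6/well and treated 48 h alongside etoposide, then scraped and lysed on ice. Supernatant was mixed with 2X assay buffer and Ac-DEVD-AFC substrate for 1 h. Fluorescence (ex 400, em 505 nm) was read every 5 min, normalized to Bradford protein and expressed as fold over control. Two experiments, each in triplicate.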

HT-29 = experiment: Cytotoxicity against human HT-29 cells after 72 hrs by MTT assay; assay type: functional, cell-based; conditions: HT-29, 72 h
A549 [3] = experiment: Induction of apoptosis in human A549 cells assessed as DNA fragmentation at 3 uM after 48 hrs by agarose gel electrophoretic analysis; assay type: functional, cell-based
Procedure, shortened: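 Cells were seeded at 1 × 10^6/well and grown 48 h, then treated 48 h. Cells were pelleted and lysed. Lysate was given SDS and RNase-A at 56 °C for 2 h, then proteinase K at 37 °C for 2 h. DNA was precipitated with ammonium acetate and cold ethanol, washed with 80% ethanol and dissolved in TE. Laddering was read on 2% agarose gel in TE; 50 bp marker.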

A549 [4] = experiment: Induction of apoptosis in human A549 cells assessed as apoptotic bodies at 3 uM after 24 hrs by Hoechst staining method; assay type: functional, cell-based
Procedure, shortened: (§2)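 Cells were seeded at 10,000 per coverslip and grown 24 h, then treated 24 h. Vehicle control was 0.001% DMSO; etoposide was the standard. Hoechst at […] with 4% paraformaldehyde was added for 30 min at 37 °C. Random fields were imaged by fluorescence microscopy and apoptotic cells scored manually by cytoplasmic condensation, apoptotic bodies, nuclear fragmentation and relative fluorescence.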

A549 [5] = experiment: Induction of cell cycle arrest in human A549 cells assessed as G1 phase cells at 1 uM by FACS analysis (reference value: 85.33%); assay type: functional
A549 [6] = experiment: Induction of apoptosis in human A549 cells assessed as apoptotic bodies at 1 uM after 24 hrs by Hoechst staining method; assay type: functional, cell-based; procedure, shortened: as §2
A549 [7] = experiment: Induction of cell cycle arrest in human A549 cells assessed as S phase cells at 3 uM by FACS analysis (reference value: 3.69%); assay type: functional
A549 [8] = experiment: Induction of cell cycle arrest in human A549 cells assessed as sub G1 phase cells at 1 uM by FACS analysis (reference value: 1.08%); assay type: functional
A549 [9] = experiment: Induction of apoptosis in human A549 cells assessed as increase in fluorescence at 1 uM after 24 hrs by Hoechst staining method relative to control; assay type: functional, cell-based; procedure, shortened: as §2
A549 [10] = experiment: Induction of cell cycle arrest in human A549 cells assessed as G2/M phase cells at 3 uM by FACS analysis (reference value: 9.89%); assay type: functional
A549 [11] = experiment: Cytotoxicity against human A549 cells […] by MTT assay; assay type: functional, cell-based
A549 [12] = experiment: Induction of apoptosis in human A549 cells assessed as increase in caspase3 activity at 1 uM after 48 hrs relative to control; assay type: functional; procedure, shortened: as §1
B16 = experiment: Cytotoxicity against mouse B16 cells […] by MTT assay; assay type: functional, cell-based
HeLa = experiment: Cytotoxicity against human HeLa cells […] by MTT assay; assay type: functional, cell-based
A549 [13] = experiment: Induction of apoptosis in human A549 cells assessed as cytoplasmic condensation at 3 uM after 24 hrs by Hoechst staining method; assay type: functional, cell-based; procedure, shortened: as §2
A549 [14] = experiment: Induction of apoptosis in human A549 cells assessed as nuclear fragmentation at 1 uM after 24 hrs by Hoechst staining method; assay type: functional, cell-based; procedure, shortened: as §2
A549 [15] = experiment: Induction of apoptosis in human A549 cells assessed as cytoplasmic condensation at 1 uM after 24 hrs by Hoechst staining method; assay type: functional, cell-based; procedure, shortened: as §2
A549 [16] = experiment: Induction of apoptosis in human A549 cells assessed as nuclear fragmentation at 3 uM after 24 hrs by Hoechst staining method; assay type: functional, cell-based; procedure, shortened: as §2
ACHN = experiment: Cytotoxicity against human ACHN cells […] by MTT assay; assay type: functional, cell-based
A549 [17] = experiment: Induction of cell cycle arrest in human A549 cells assessed as G2/M phase cells at 1 uM by FACS analysis (reference value: 9.89%); assay type: functional
A549 [18] = experiment: Induction of cell cycle arrest in human A549 cells assessed as S phase cells at 1 uM by FACS analysis (reference value: 3.69%); assay type: functional
A549 [19] = experiment: Induction of apoptosis in human A549 cells assessed as increase in fluorescence at 3 uM after 24 hrs by Hoechst staining method relative to control; assay type: functional, cell-based; procedure, shortened: as §2
A549 [20] = experiment: Induction of cell cycle arrest in human A549 cells assessed as sub G1 phase cells at 3 uM by FACS analysis (reference value: 1.08%); assay type: functional

`COc1cc([C@@H]2c3cc4c(cc3[C@@H](NC(=O)c3cc(-c5ccc(Cl)c(Cl)c5)[nH]n3)[C@H]3COC(=O)[C@H]23)OCO4)cc(OC)c1OC` was tested, and the Activity (A549 [1]) was 27.71%, the “fold change (FC)” value (A549 [2]) was 6 and the IC50 (HT-29) was 7.1 µM. The Activity (A549 [3]) was “Active”, the Activity (A549 [4]) was “Active” and the Activity (A549 [5]) was 63.35%. The Activity (A549 [6]) was “Active”, the Activity (A549 [7]) was 8.96% and the Activity (A549 [8]) was 6.77%. For the same compound, the Activity (A549 [9]) was “Active”, the Activity (A549 [10]) was 61.28% and the IC50 (A549 [11]) was 2.1 µM. The “fold change (FC)” value (A549 [12]) was 4, the IC50 (B16) was 9.5 µM and the IC50 (HeLa) was 9.3 µM. For the same compound, the Activity (A549 [13]) was “Active”, the Activity (A549 [14]) was “Active” and the Activity (A549 [15]) was “Active”. The Activity (A549 [16]) was “Active”, the IC50 (ACHN) was 15.9 µM and the Activity (A549 [17]) was 27.68%. For the same compound, the Activity (A549 [18]) was 2.27%, the Activity (A549 [19]) was “Active” and the Activity (A549 [20]) was 2.05%.
